# Measured values gathered from unrelated publications.
# Protocols differ between the studies behind these lines.
# Target: Tyrosine-protein kinase ITK/TSK (ITK, Homo sapiens, UniProt Q08881)
# One construct used (Q08881 1-620): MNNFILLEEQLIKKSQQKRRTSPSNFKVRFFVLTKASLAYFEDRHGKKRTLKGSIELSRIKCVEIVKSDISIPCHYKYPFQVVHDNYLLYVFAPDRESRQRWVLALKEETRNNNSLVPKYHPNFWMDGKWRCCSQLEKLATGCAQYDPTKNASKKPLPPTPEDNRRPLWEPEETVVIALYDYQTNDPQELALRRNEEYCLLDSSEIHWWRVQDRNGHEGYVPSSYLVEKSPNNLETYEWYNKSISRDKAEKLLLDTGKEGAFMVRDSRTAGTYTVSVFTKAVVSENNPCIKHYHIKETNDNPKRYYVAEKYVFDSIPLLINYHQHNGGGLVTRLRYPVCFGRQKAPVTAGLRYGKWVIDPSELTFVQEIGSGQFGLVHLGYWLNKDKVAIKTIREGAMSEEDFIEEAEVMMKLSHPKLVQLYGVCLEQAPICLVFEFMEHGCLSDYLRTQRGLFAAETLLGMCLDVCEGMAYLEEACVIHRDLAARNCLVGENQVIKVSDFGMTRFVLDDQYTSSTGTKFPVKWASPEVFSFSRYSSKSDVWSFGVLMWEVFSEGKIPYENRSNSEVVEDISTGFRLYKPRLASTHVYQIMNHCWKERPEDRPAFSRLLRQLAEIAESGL
Structure (SMILES),read-out,technique,tested at,remaining binding [%]
CC1CCCN1c1nccc(-c2cnn3ncccc23)n1 (centres unmarked),binding,,1 µM,100
CCC(=N\O)/C(C)=C/c1ccc(F)cc1,cell-free assay,competition with immobilised ligand,1 µM,90
F[C@@H]1CCN(c2nccc(-c3cnn4ncccc34)n2)C1,binding,,1 µM,100
COc1cnc(Nc2cccc(S(N)(=O)=O)c2)nc1N1CCN(c2ccccc2)C(=O)C1,binding,competition with immobilised ligand,1 µM,100
O=C(c1ccc(Nc2ncc(Cl)c(-c3ccc(Cl)s3)n2)cc1)N1CCC(N2CCCC2)CC1,binding,competition with immobilised ligand,1 µM,29
CN(CCCC(F)(F)F)c1nccc(-c2cnn3ncccc23)n1,binding,,1 µM,95
COc1ncc2cc3ccccc3nc2c1C#N,cell-free assay,competition with immobilised ligand,5 µM,97
FC(F)(F)Oc1cccc(-c2cnc3ccc(-c4ccncc4)nn23)c1,cell-free assay,competition with immobilised ligand,5 µM,84
CCN1CCN(Cc2ccc(C(=O)Nc3ccc(C)c(Oc4ccc5c(c4)CC(=O)N5)c3)cc2C(F)(F)F)CC1,binding,competition with immobilised ligand,1 µM,72
O=C(c1ccc(Nc2nccc(-c3cc4ccccc4s3)n2)cc1)N1CCC(N2CCCC2)CC1,binding,competition with immobilised ligand,1 µM,96
Cc1c(NC(=O)c2cc(C(N)=O)nc3cc(F)ccc23)c(C(F)(F)F)nn1Cc1ccc(C#N)cc1,cell-free assay,competition with immobilised ligand,1 µM,78
N[C@H]1CCN(c2nccc(-c3cnn4ncccc34)n2)C1,binding,,1 µM,100
Cc1nccc(COC(=O)N2C[C@@H]3[C@@H](CNC(=O)c4ccc5[nH]nnc5c4)[C@@H]3C2)n1,cell-free assay,competition with immobilised ligand,1 µM,100
O=C(Nc1c[nH]nc1C(=O)NC1CCNCC1)c1cc(F)cc(F)c1,binding,competition with immobilised ligand,1 µM,100
CCC(=O)N[C@@H]1CC[C@H](C(=O)N(C)c2ccc(-c3nc4ccccc4o3)cc2)C1,cell-free assay,competition with immobilised ligand,1 µM,100
C[C@H]1CCN(c2nccc(-c3cnn4ncccc34)n2)C1,binding,,1 µM,93
O=C(Nc1cccnn1)N1CC(C/C=C/c2cncc(Oc3ccc(C(F)(F)F)cn3)n2)C1,cell-free assay,competition with immobilised ligand,1 µM,100
Cc1cnc(Nc2ccc(C(=O)N3CCC(N4CCCC4)CC3)cc2)nc1-c1cc2ccccc2s1,binding,competition with immobilised ligand,1 µM,59
CN1CCN(c2cnc3c(C4CCN(C(=O)c5ccc(OC(F)(F)F)cc5N)CC4)ncnc3c2)CC1,cell-free assay,competition with immobilised ligand,1 µM,100
CN(C)c1nccc(-c2cnn3ncccc23)n1,binding,,1 µM,100
